Experimental findings from ChEMBL document CHEMBL1138684, “Determinants of retinoid X receptor transcriptional antagonism” (J Med Chem, 2004) are described below.

A word on the IC50: it is the concentration that gives 50% inhibition.

Assay [1] deals with T1, Retinoic acid receptor RXR-alpha (Homo sapiens, UniProt P19793).
T1 sequence (P19793 whole entry): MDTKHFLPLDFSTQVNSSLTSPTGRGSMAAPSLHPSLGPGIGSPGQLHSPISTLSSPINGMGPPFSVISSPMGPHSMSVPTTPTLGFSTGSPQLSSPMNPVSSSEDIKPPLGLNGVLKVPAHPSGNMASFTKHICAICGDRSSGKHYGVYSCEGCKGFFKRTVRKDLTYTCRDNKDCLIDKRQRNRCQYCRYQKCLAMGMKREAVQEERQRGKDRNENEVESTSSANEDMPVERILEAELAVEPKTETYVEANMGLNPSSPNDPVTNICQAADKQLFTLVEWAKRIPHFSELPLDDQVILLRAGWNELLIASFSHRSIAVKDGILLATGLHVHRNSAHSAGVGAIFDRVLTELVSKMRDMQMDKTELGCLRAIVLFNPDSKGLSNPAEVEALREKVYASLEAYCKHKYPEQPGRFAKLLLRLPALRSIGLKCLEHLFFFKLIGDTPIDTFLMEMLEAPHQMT
Description: Inhibition of [3H]9-cis-retinoic acid binding to human retinoid X receptor alpha ligand-binding domain expressed in Escherichia coli.

Assay [2] has as its target T2, Retinoic acid receptor alpha (Homo sapiens) (UniProt P10276).
T2 sequence (whole entry): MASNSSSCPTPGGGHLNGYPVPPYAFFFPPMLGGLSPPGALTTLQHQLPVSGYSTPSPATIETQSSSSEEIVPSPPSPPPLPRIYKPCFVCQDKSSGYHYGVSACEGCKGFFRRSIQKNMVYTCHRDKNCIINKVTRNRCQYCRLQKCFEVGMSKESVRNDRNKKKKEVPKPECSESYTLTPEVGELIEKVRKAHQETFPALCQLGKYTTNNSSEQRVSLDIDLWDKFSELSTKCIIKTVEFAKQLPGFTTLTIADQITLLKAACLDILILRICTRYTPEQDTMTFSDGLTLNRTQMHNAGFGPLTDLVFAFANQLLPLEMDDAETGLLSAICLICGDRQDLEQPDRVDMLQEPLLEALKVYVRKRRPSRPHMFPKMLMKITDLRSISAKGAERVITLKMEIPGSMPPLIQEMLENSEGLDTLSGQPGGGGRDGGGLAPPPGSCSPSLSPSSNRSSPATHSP
Description: Antagonism of retinoic acid receptor alpha activity induced by retinoic acid at 10e-6 M. Format: functional. An outline of the steps:
(§1)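 CV-1 cells kept in DMEM with 10% FCS and seeded 16-24 h before calcium precipitation cotransfection: RARα, β or γ vector (100 µg) with (TREpal)2-tk-CAT or CRBP-I-tk-CAT reporter (200 µg), plus β-gal vector. At 20 h, medium switched to 5% charcoal-stripped FCS. Cells got 1 × 10^-7 M trans-RA ± test agent for 24 h. CAT normalized to β-gal, as % of trans-RA alone.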

Assay [3] addresses T3, Retinoic acid receptor RXR-alpha (Homo sapiens) (UniProt P19793).
T3 sequence (whole entry): T1 sequence (P19793 whole entry)
Kind of assay: Antagonism of retinoid X receptor alpha activity induced by retinoic acid […] at 10e-5 M. Format: functional. An outline of the steps:
(§2)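 CV-1 cells in DMEM/10% FCS, cotransfected by calcium precipitation with RXRα vector (20 µg), CRBP-II-tk-CAT reporter (200 µg) and β-gal vector. At 20 h, medium changed to 5% charcoal-stripped FCS. Cells treated 24 h with 1 × 10^-7 M 9-cis-RA ± test agent. CAT activity normalized to β-gal, expressed relative to 9-cis-RA alone as 100%.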

The target of assay [4] is T4, Retinoic acid receptor gamma (Homo sapiens) (UniProt P13631).
T4 sequence (whole entry): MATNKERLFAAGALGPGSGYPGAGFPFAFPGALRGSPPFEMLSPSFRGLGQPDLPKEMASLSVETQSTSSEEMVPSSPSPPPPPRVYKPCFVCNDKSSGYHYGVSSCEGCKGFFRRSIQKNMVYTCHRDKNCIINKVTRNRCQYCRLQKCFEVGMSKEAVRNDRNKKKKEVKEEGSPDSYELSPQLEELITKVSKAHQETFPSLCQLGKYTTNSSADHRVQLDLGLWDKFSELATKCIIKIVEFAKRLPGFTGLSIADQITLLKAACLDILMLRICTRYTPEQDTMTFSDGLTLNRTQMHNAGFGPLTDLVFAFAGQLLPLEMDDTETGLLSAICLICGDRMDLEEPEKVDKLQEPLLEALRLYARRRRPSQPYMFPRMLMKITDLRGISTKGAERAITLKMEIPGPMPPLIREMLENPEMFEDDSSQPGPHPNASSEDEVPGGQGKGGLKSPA
Kind of assay: Antagonism of retinoic acid receptor gamma activity induced by retinoic acid at 10e-7 M. It counts as functional. An outline of the steps:
as §1

The target in assay [5] is T2, Retinoic acid receptor alpha (Homo sapiens). Kind of assay: Antagonism of retinoic acid receptor alpha activity induced by retinoic acid at 10e-5 M. It counts as functional. Summed up:
as §1

Assay [6] deals with T4, Retinoic acid receptor gamma (Homo sapiens). Description: Antagonism of retinoic acid receptor gamma activity induced by retinoic acid at 10e-6 M. It counts as functional. An outline of the steps: as §1
For assay [7], the target named is T5, Retinoic acid receptor beta (Homo sapiens) (UniProt P10826).
T5 sequence (whole entry): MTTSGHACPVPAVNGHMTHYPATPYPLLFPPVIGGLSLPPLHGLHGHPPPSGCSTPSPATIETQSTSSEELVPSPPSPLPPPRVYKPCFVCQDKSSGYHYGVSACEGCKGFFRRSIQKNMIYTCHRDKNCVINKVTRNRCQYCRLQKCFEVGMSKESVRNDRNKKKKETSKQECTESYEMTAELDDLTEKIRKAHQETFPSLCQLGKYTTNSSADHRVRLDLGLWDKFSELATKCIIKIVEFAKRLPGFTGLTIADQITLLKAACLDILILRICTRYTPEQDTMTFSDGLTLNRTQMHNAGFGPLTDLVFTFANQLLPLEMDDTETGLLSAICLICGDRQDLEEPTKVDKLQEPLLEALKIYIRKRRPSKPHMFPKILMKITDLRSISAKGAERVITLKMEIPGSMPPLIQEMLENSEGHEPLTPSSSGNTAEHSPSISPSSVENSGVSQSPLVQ
Description: Antagonism of retinoic acid receptor beta activity induced by retinoic acid at 10e-6 M. Format: functional. Summed up: as §1

Assay [8] has as its target T5, Retinoic acid receptor beta (Homo sapiens). Description: Antagonism of retinoic acid receptor beta activity induced by retinoic acid at 10e-5 M. Format: functional. An outline of the steps: as §1
In assay [9] the target is T2, Retinoic acid receptor alpha (Homo sapiens). Kind of assay: Antagonism of retinoic acid receptor alpha activity induced by retinoic acid at 10e-7 M. It counts as functional. An outline of the steps: as §1
Assay [10] deals with T3, Retinoic acid receptor RXR-alpha (Homo sapiens). Description: Antagonism of retinoid X receptor alpha activity induced by retinoic acid […] at 10e-6 M. Format: functional. An outline of the steps: as §2
Assay [11] has the same target. Kind of assay: Antagonism of retinoid X receptor alpha activity induced by retinoic acid […] at 10e-7 M. It counts as functional. Summed up:
as §2

Assay [12] has as its target T5, Retinoic acid receptor beta (Homo sapiens). Kind of assay: Antagonism of retinoic acid receptor beta activity induced by retinoic acid at 10e-7 M. It counts as functional. Summed up: as §1
Assay [13] addresses T4, Retinoic acid receptor gamma (Homo sapiens). Kind of assay: Antagonism of retinoic acid receptor gamma activity induced by retinoic acid at 10e-5 M. Format: functional. An outline of the steps:
as §1

Turning to `Cc1cc2c(cc1C(=C1CC1)c1ccc(C(=O)O)cc1)C(C)(C)CCC2(C)C`, in assay [1], the 50% inhibitory concentration (IC50) is 21 nM.

Take `CCCCOc1cc2c(cc1C(=C1CC1)c1ccc(C(=O)O)cc1)C(C)(C)CCC2(C)C`: the IC50 in assay [1] worked out at 270 nM.

Turning to `CCCCc1cc2c(cc1C(=C1CC1)c1ccc(C(=O)O)cc1)C(C)(C)CCC2(C)C`, the Relative activation was determined as 45% in [2]; 48% in assay [3]; 95% in assay [4]; 22% in assay [5]; 99% in [6]; 88% in [7]. Also, the Relative activation was 65% in assay [8]; 82% in [9]; 88% in assay [10]; 115% in assay [11]; 98% in [12]; 91% in [13]. Besides, the IC50 in assay [1] amounted to 500 nM.

Take `CCCOc1cc2c(cc1C(=C1CC1)c1ccc(C(=O)O)cc1)C(C)(C)CCC2(C)C`: the IC50 in assay [1] is 120 nM.

`CCCCOc1cc2c(cc1C(=C1CC1)c1ccc(C(=O)O)cn1)C(C)(C)CCC2(C)C`: the IC50 in [1] stood at 10 nM.

`CCCOc1cc2c(cc1C(=C1CC1)c1ccc(C(=O)O)cn1)C(C)(C)CCC2(C)C`: in [1], the IC50 was 6 nM.

`C=C(c1ccc(C(=O)O)cc1)c1cc2c(cc1CCCC)C(C)(C)CCC2(C)C`: the Relative activation in assay [2] worked out at 30%; in assay [3], 150%; in assay [4], 89%; in assay [5], 20%; in assay [6], 94%; in assay [7], 102%. The Relative activation in assay [8] came to 84%; in [9], 75%; in assay [10], 130%; in assay [11], 114%; in [12] it was 94%; in assay [13], 110%.
